# Assay results pooled from the literature.
# Lines come from different studies, so protocols differ.
# FLT3 K663Q: Receptor-type tyrosine-protein kinase FLT3 (FLT3, Homo sapiens, UniProt P36888, K663Q)
# FLT3 D835Y: Receptor-type tyrosine-protein kinase FLT3 (FLT3, Homo sapiens, UniProt P36888, D835Y)
# FLT3 N841I: Receptor-type tyrosine-protein kinase FLT3 (FLT3, Homo sapiens, UniProt P36888, N841I)
# FLT3: Receptor-type tyrosine-protein kinase FLT3 (FLT3, Homo sapiens, UniProt P36888)
Structure (SMILES),target,assay,conditions,measurement,value
CCCCC(=O)Nc1ccc(-c2ccc3ncn(CCC)c(=O)c3c2)cn1,FLT3 K663Q,"binding, competition with immobilised ligand",0.5 µM,remaining binding,96%
COc1ccc2[nH]c3c4[nH]c5ccc(OC)cc5c4c4c(c3c2c1)C(=O)NC4=O,FLT3 D835Y,binding,1 µM,remaining binding,16%
CNS(=O)(=O)c1ccc(Nc2ncc(C(F)(F)F)c(N3CCC[C@](C)(O)C3)n2)c(C)c1,FLT3 N841I,"binding, competition with immobilised ligand",1 µM,remaining binding,70%
C#Cc1cc(-c2cc(Nc3nc(N[C@@H](C)c4ccc(F)cn4)ncc3Cl)n[nH]2)ccc1C=O,FLT3 D835Y,"enzyme activity, inhibitor",0.2 µM,inhibition,98.5%
Cc1n[nH]c2ccc3nc(-c4ccc(C(=O)NCCN(C)C)cc4F)c4c(c3c12)CCCC4,FLT3 D835Y,"enzyme activity, inhibitor, radiometric",0.5 µM,remaining activity,2%
CN1CCN(C(=O)c2ccc(NC(=O)Nc3ccc(N(C)c4ccnc(Nc5ccc(CS(C)(=O)=O)cc5)n4)cc3)cc2)CC1,FLT3 K663Q,binding,1 µM,remaining binding,0%
C[C@]1(O)CCCN(c2nc(Nc3ccc(S(=O)(=O)N[C@H]4CC[C@H](CN5CCN(c6ccc(C7CCC(=O)NC7=O)cc6F)CC5)CC4)cc3F)ncc2C(F)(F)F)C1 (stereo partly drawn),FLT3 N841I,"binding, competition with immobilised ligand",1 µM,remaining binding,72%
O=C1C=C(Nc2ccc(OCc3cn(Cc4ccccc4)nn3)cc2)C(=O)c2ccccc21,FLT3,"enzyme activity, inhibitor, radiometric",10 µM,inhibition,46%
COc1ccc2oc(-c3ccc4nc(N)oc4c3)c/c(=N\c3ccccc3NC(=O)CCN)c2c1,FLT3 D835Y,cell-free assay,1 µM,remaining signal,92%
C1=C/COCc2cc(ccc2OCCN2CCCC2)Nc2nccc(n2)-c2cccc(c2)COC/1,FLT3 N841I,binding,0.1 µM,remaining binding,4.3%
C[C@H]1CC[C@H](n2c3cnccc3c3cnc(Nc4ccc5c(n4)CCN(C(=O)CO)C5)nc32)CC1,FLT3 N841I,cell-free assay,1 µM,remaining signal,0%
C=CC(=O)N1CCC([C@@H]2CCNc3c(C(N)=O)c(-c4ccc(Oc5ccccc5)cc4)nn32)CC1,FLT3 D835Y,"enzyme activity, inhibitor",1 µM,inhibition,81%
Cc1ccc(NC(=O)c2ccnc(C(F)(F)F)c2)cc1-c1cc(OCCO)nc(N2CCOCC2)c1,FLT3 N841I,binding,1 µM,remaining binding,82%
N#Cc1ccc(NC(=O)Nc2ccccc2)cc1,FLT3,"cell-free assay, competition with immobilised ligand",25 µM,remaining binding,100%
CC#CC(=O)N1CCC[C@H]1c1nc(-c2ccc(C(=O)Nc3ccccn3)cc2)c2c(N)nccn12,FLT3 N841I,"enzyme activity, inhibitor",1 µM,inhibition,18%
